Assay results from ChEMBL document CHEMBL1275322, “Synthesis and cytotoxic evaluation of 1-carboxamide and 1-amino side chain substituted β-carbolines” (Eur J Med Chem, 2010).

Columns and labels:
Assay type in all cases: functional, cell-based
MCF7 = assay: Cytotoxicity against human MCF7 cells by MTT assay
Method in brief: (§1)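 Cells grown in RPMI-1640 with 10% (v/v) fetal calf serum, 100 μg ml⁻¹ penicillin and 100 μg ml⁻¹ streptomycin at 37 °C, humidified 5% CO₂, in 96-well cultures. Compounds from DMSO stocks; final DMSO 2% (v/v) or lower. MTT staining read as optical density. IC50 is the concentration reducing OD by 50% vs untreated cells. Mean ± SD of at least five independent determinations. Top concentration 300 μM.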

786-0 = assay: Cytotoxicity against human 786-0 cells by MTT assay; method in brief: as §1
[1] = Cytotoxicity against human […] cells by MTT assay; method in brief: as §1
OS-RC-2 = assay: Cytotoxicity against human OS-RC2 cells by MTT assay; method in brief: as §1
HepG2 = assay: Cytotoxicity against human HepG2 cells by MTT assay; method in brief: as §1
HT-29 = assay: Cytotoxicity against human HT-29 cells by MTT assay; method in brief: as §1
CWR22R = assay: Cytotoxicity against human 22Rv1 cells by MTT assay; method in brief: as §1
A-375 = assay: Cytotoxicity against human A375 cells by MTT assay; method in brief: as §1
KB = assay: Cytotoxicity against human KB cells by MTT assay; method in brief: as §1
769-P = assay: Cytotoxicity against human 769-P cells by MTT assay; method in brief: as §1

| Structure (SMILES) | IC50 (MCF7) [µM] | IC50 (786-0) [µM] | IC50 [1] [µM] | IC50 (OS-RC-2) [µM] | IC50 (HepG2) [µM] | IC50 (HT-29) [µM] | IC50 (CWR22R) [µM] | IC50 (A-375) [µM] | IC50 (KB) [µM] | IC50 (769-P) [µM] |
| --- | --- | --- | --- | --- | --- | --- | --- | --- | --- | --- |
| NCCNc1nccc2c1[nH]c1ccccc12 | 87.2 | 31.9 | 36 | 40 | 30.6 | 33.4 | 41.3 | 33.4 | 25.4 | 31.5 |
| Brc1nccc2c3ccccc3n(CCCc3ccccc3)c12 | > 300 | > 300 | > 300 | 93.9 | > 300 | 86.6 | 88 | > 300 | > 300 | 123 |
| OCCNc1[nH]ccc2c3ccccc3nc1-2 | > 300 | > 300 | > 300 | 220 | 130 | > 300 | 136 | > 300 | > 300 | 272 |
| Fc1c(F)c(F)c(Cn2c3ccccc3c3ccnc(Br)c32)c(F)c1F | > 300 | > 300 | > 300 | > 300 | > 300 | > 300 | > 300 | > 300 | > 300 | > 300 |
| NCCNC(=O)c1nccc2c3ccccc3n(CCCc3ccccc3)c12 | 22.3 | 11.8 | 20 | 15.7 | 15.9 | 17.9 | 10.8 | 13.7 | 9.9 | 32.5 |
| CC[N+](C)(CC)CCCNC(=O)c1nccc2c1[nH]c1ccccc12 | > 300 | > 300 | > 300 | > 300 | > 300 | > 300 | > 300 | > 300 | > 300 | > 300 |
| Fc1ccc(Cn2c3ccccc3c3ccnc(Br)c32)cc1 | > 300 | > 300 | > 300 | > 300 | > 300 | 245 | > 300 | > 300 | > 300 | 252 |
| CCN(CC)CCCNC(=O)c1nccc2c1[nH]c1ccccc12 | 164 | 111 | 174 | 93.9 | 243 | 61.2 | 46.2 | 107 | 62.3 | 54 |
| NCCNc1nccc2c3ccccc3n(CCCc3ccccc3)c12 | 9.3 | 6.9 | 9.6 | 4.6 | 13.3 | 5.6 | 8.6 | 7.3 | 4.9 | 11.1 |
| CCCCn1c2ccccc2c2ccnc(NCCN)c21 | 33.6 | 18.9 | 25.3 | 9.3 | 6.6 | 13.3 | 14.2 | 22.8 | 20.5 | 68.7 |
| CCCCn1c2ccccc2c2ccnc(Br)c21 | 256 | > 300 | > 300 | 136 | > 300 | 186 | 236 | > 300 | > 300 | > 300 |
| NCCNC(=O)c1nccc2c1[nH]c1ccccc12 | 80.4 | 86.1 | 77.7 | 63.9 | 122 | 55.6 | 124 | 65.3 | 118 | 124 |
| NCCNc1nccc2c3ccccc3n(Cc3ccc(F)cc3)c12 | 21.4 | 18.8 | 9.7 | 16.3 | 4.4 | 9.1 | 17.9 | 15.6 | 19.1 | 1.8 |
| CCN(CC)CCCNC(=O)c1nccc2c3ccccc3n(CCCc3ccccc3)c12 | 31.4 | 31.4 | 22.3 | 36.9 | 22.1 | 53.4 | 26.9 | 33.8 | 14 | 61 |
| NCCCCNc1nccc2c3ccccc3n(CCCc3ccccc3)c12 | 12.8 | 2.7 | 8 | 4.2 | 4 | 17.5 | 2.9 | 9.5 | 11.3 | 2.2 |
| CC[N+](CC)(CCCNC(=O)c1nccc2c1[nH]c1ccccc12)Cc1ccccc1 | 51.1 | 137 | > 300 | > 300 | > 300 | > 300 | 71.4 | > 300 | > 300 | 101 |
| NCCNc1nccc2c3ccccc3n(Cc3c(F)c(F)c(F)c(F)c3F)c12 | 15.1 | 5.8 | 11.9 | 12 | 12.8 | 9.9 | 12.5 | 12 | 11.8 | 10.4 |
| NCCCCCCNC(=O)c1nccc2c1[nH]c1ccccc12 | 46.8 | 72.7 | 109 | 58.5 | 85.5 | 73.2 | 33.6 | 37.7 | 86.9 | 75.3 |
| NCCCCCCNc1nccc2c3ccccc3n(CCCc3ccccc3)c12 | 17.9 | 11.3 | 12.4 | 8.4 | 12.1 | 21.5 | 11.5 | 16.3 | 13 | 13.6 |
